According to ChEMBL document CHEMBL3804761, “Synthesis of a stable and orally bioavailable englerin analogue” (Bioorg Med Chem Lett, 2016):

Legend:
Type in all cases: functional
[1] = tested on: Malme-3M; test: Growth inhibition of human MALME-3M cells assessed as cell growth at 10 uM incubated for 48 hrs by sulforhodamine B assay relative to control; settings: read-out: Activity
Outline: (§1)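 Run in the standard NCI 60-cell-line screen. Cells were exposed to drug for two days, and the read-out was sulforhodamine B staining. Compound was tested at a single final concentration of 10 µM in every line, and results are reported as growth percent.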

[2] = Growth inhibition of human HOP62 cells assessed as cell growth at 10 uM incubated for 48 hrs by sulforhodamine B assay relative to control; settings: HOP-62, 48 h, read-out: Activity; outline: as §1
[3] = Growth inhibition of human RPMI8226 cells assessed as cell growth at 10 uM incubated for 48 hrs by sulforhodamine B assay relative to control; settings: RPMI-8226, 48 h, read-out: Activity; outline: as §1
[4] = Growth inhibition of human TK10 cells assessed as cell growth at 10 uM incubated for 48 hrs by sulforhodamine B assay relative to control; settings: TK-10, 48 h, read-out: Activity
Outline: (§2)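 NCI 60-cell line standard protocol, one-dose screen: single final concentration 10 µM, 2-day drug exposure, sulforhodamine B (SRB) endpoint; read-out is growth percent relative to untreated control.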

[5] = Growth inhibition of human UO31 cells assessed as cell growth at 10 uM incubated for 48 hrs by sulforhodamine B assay relative to control; settings: UO-31, 48 h, read-out: Activity; outline: as §2
[6] = Growth inhibition of human SF295 cells assessed as cell growth at 10 uM incubated for 48 hrs by sulforhodamine B assay relative to control; settings: SF-295, 48 h, read-out: Activity; outline: as §1
[7] = tested on: SN12C; test: Growth inhibition of human SN12C cells assessed as cell growth at 10 uM incubated for 48 hrs by sulforhodamine B assay relative to control; settings: read-out: Activity; outline: as §1
[8] = Growth inhibition of human Hs 578T cells assessed as cell growth at 10 uM incubated for 48 hrs by sulforhodamine B assay relative to control; settings: read-out: Activity
[9] = tested on: HT-29; test: Growth inhibition of human HT-29 cells assessed as cell growth at 10 uM incubated for 48 hrs by sulforhodamine B assay relative to control; settings: HT-29, 48 h, read-out: Activity; outline: as §1
[10] = Growth inhibition of human UACC257 cells assessed as cell growth at 10 uM incubated for 48 hrs by sulforhodamine B assay relative to control; settings: UACC-257, 48 h, read-out: Activity; outline: as §2
[11] = tested on: SK-MEL-2; test: Growth inhibition of human SK-MEL-2 cells assessed as cell growth at 10 uM incubated for 48 hrs by sulforhodamine B assay relative to control; settings: SK-MEL-2, 48 h, read-out: Activity; outline: as §1
[12] = Growth inhibition of human HCT116 cells assessed as cell growth at 10 uM incubated for 48 hrs by sulforhodamine B assay relative to control; settings: HCT-116, 48 h, read-out: Activity; outline: as §1
[13] = Growth inhibition of human SNB19 cells assessed as cell growth at 10 uM incubated for 48 hrs by sulforhodamine B assay relative to control; settings: SNB-19, 48 h, read-out: Activity; outline: as §1
[14] = Growth inhibition of human LOXIMVI cells assessed as cell growth at 10 uM incubated for 48 hrs by sulforhodamine B assay relative to control; settings: LOX IMVI, read-out: Activity
Outline: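 Single-dose screen in the NCI 60-cell-line panel at one final concentration of 10 µM. Two-day drug exposure with a sulforhodamine B endpoint. Values are growth percent for each cell line.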

[15] = Growth inhibition of human MOLT4 cells incubated for 48 hrs by sulforhodamine B assay; settings: MOLT-4, 48 h
Outline: (§3)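 NCI 60-cell-line panel, standard protocol. Cells exposed to compound for two days, growth read by sulforhodamine B staining. Tested at five 10-fold dilutions, top concentration 100 µM, to give dose-response curves.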

[16] = tested on: T47D; test: Growth inhibition of human T47D cells incubated for 48 hrs by sulforhodamine B assay
Outline: (§4)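 Tested in the standard NCI 60-cell-line protocol with two-day drug exposure and a sulforhodamine B endpoint. Compounds were first screened at a single final concentration of 10 µM, reported as growth percent. They were then run as five 10-fold dilutions starting from a high concentration of 100 µM to give dose-response curves.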

[17] = tested on: 786-0; test: Growth inhibition of human 786-0 cells incubated for 48 hrs by sulforhodamine B assay; settings: 786-0, 48 h; outline: as §3
[18] = Growth inhibition of human HL-60(TB) cells incubated for 48 hrs by sulforhodamine B assay; settings: HL-60, 48 h; outline: as §3
[19] = tested on: KM12; test: Growth inhibition of human KM12 cells incubated for 48 hrs by sulforhodamine B assay; settings: KM12, 48 h; outline: as §3
[20] = Growth inhibition of human COLO205 cells incubated for 48 hrs by sulforhodamine B assay; settings: COLO 205, 48 h; outline: as §3
[21] = Growth inhibition of human SNB19 cells incubated for 48 hrs by sulforhodamine B assay; settings: SNB-19, 48 h; outline: as §4
[22] = Growth inhibition of human HCT15 cells incubated for 48 hrs by sulforhodamine B assay; settings: HCT-15, 48 h; outline: as §3
[23] = tested on: SK-MEL-5; test: Growth inhibition of human SK-MEL-5 cells incubated for 48 hrs by sulforhodamine B assay; settings: SK-MEL-5, 48 h; outline: as §3
[24] = Growth inhibition of human PC3 cells incubated for 48 hrs by sulforhodamine B assay; settings: PC-3, 48 h; outline: as §3
[25] = Growth inhibition of human RPMI8226 cells incubated for 48 hrs by sulforhodamine B assay; settings: RPMI-8226, 48 h; outline: as §3
[26] = Growth inhibition of human DU145 cells incubated for 48 hrs by sulforhodamine B assay; settings: DU-145, 48 h; outline: as §3
[27] = tested on: NCI-H226; test: Growth inhibition of human NCI-H226 cells incubated for 48 hrs by sulforhodamine B assay; settings: NCI-H226, 48 h; outline: as §3
[28] = Growth inhibition of human SW620 cells incubated for 48 hrs by sulforhodamine B assay; settings: SW-620, 48 h; outline: as §4
[29] = read-out: pLC50 (the source's name) (converted)

CC(C)[C@@]12C[C@@H](NC(=O)CF)[C@@](C)(O1)[C@@H]1CC[C@@H](C)[C@H]1[C@@H]2OC(=O)/C=C/c1ccccc1
growth at 10 µM [1]: 106%
growth at 10 µM [2]: 90.8%
growth at 10 µM [3]: 94.3%
growth at 10 µM [4]: 104%
growth at 10 µM [5]: 91.1%
growth at 10 µM [6]: 105%
growth at 10 µM [7]: 103%
growth at 10 µM [8]: 92.6%
growth at 10 µM [9]: 109%
growth at 10 µM [10]: 105%
growth at 10 µM [11]: 117%
growth at 10 µM [12]: 87.4%
growth at 10 µM [13]: 104%
growth at 10 µM [14]: 102%

CC(C)[C@@]12C[C@@H](NC(=O)CO)[C@@](C)(O1)[C@@H]1CC[C@@H](C)[C@H]1[C@@H]2OC(=O)/C=C/C1CCCCC1
GI50 [15]: > 44.7 µM
LC50 [15]: > 44.7 µM
TGI ([15]; read-out: pTGI (converted)): > 44.7 µM
growth at 10 µM [1]: 109%
GI50 [16]: > 44.7 µM
CC50 [16, 29]: > 44.7 µM
TGI ([16]; read-out: pTGI (converted)): > 44.7 µM
growth at 10 µM [2]: 108%
growth at 10 µM [3]: 134%
growth at 10 µM [4]: 94.1%
GI50 [17]: > 44.7 µM
LC50 [17]: > 44.7 µM
TGI ([17]; read-out: pTGI (converted)): > 44.7 µM
GI50 [18]: > 44.7 µM
CC50 [18, 29]: > 44.7 µM
TGI ([18]; read-out: pTGI (converted)): > 44.7 µM
growth at 10 µM [5]: 95.1%
growth at 10 µM [6]: 86.3%
growth at 10 µM [7]: 86.7%
growth at 10 µM [8]: 73%
GI50 [19]: > 44.7 µM
LC50 [19]: > 44.7 µM
TGI ([19]; read-out: pTGI (converted)): > 44.7 µM
GI50 [20]: > 44.7 µM
CC50 [20, 29]: > 44.7 µM
TGI ([20]; read-out: pTGI (converted)): > 44.7 µM
growth at 10 µM [9]: 97.4%
GI50 [21]: > 44.7 µM
CC50 [21, 29]: > 44.7 µM
TGI ([21]; read-out: pTGI (converted)): > 44.7 µM
GI50 [22]: > 44.7 µM
LC50 [22]: > 44.7 µM
TGI ([22]; read-out: pTGI (converted)): > 44.7 µM
GI50 [23]: > 44.7 µM
LC50 [23]: > 44.7 µM
TGI ([23]; read-out: pTGI (converted)): > 44.7 µM
growth at 10 µM [10]: 98.2%
GI50 [24]: > 44.7 µM
CC50 [24, 29]: > 44.7 µM
TGI ([24]; read-out: pTGI (converted)): > 44.7 µM
GI50 [25]: > 44.7 µM
CC50 [25, 29]: > 44.7 µM
TGI ([25]; read-out: pTGI (converted)): > 44.7 µM
GI50 [26]: > 44.7 µM
CC50 [26, 29]: > 44.7 µM
TGI ([26]; read-out: pTGI (converted)): > 44.7 µM
growth at 10 µM [11]: 99.2%
GI50 [27]: > 44.7 µM
LC50 [27]: > 44.7 µM
TGI ([27]; read-out: pTGI (converted)): > 44.7 µM
growth at 10 µM [12]: 103%
GI50 [28]: > 44.7 µM
LC50 (50% lethal concentration) [28]: > 44.7 µM
TGI ([28]; read-out: pTGI (converted)): > 44.7 µM
growth at 10 µM [13]: 103%
